The record followed here is ChEMBL document CHEMBL4152372, “Novel autophagy modulators: Design and synthesis of (+)-epogymnolactam analogues and structure-activity relationship” (Bioorg Med Chem, 2018).

Calls of active or inactive are those of the source. The calls are words filed in the database; no cut-off is given here.

The subject of data set [1] is NIH3T3. Description: Induction of autophagy in mouse NIH/3T3 cells assessed as increase in LC3-2 to actin ratio at 25 to 100 uM after 4 hrs by immunoblot analysis. The format is functional, cell-based. The procedure, abridged:
(§1)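 Mouse embryo NIH3T3 fibroblasts seeded at 3.3 × 10^5 cells/ml at 37°C, 5% CO2; after 24 h the medium was changed and compounds added in DMSO at 25, 50 or 100 μM final. Controls were DMSO vehicle and 5 μM rapamycin. After 4 h at 37°C, cells were lysed in RIPA buffer and run on SDS-PAGE. Blots were probed for LC3, p62 and actin, and band signal ratios were quantified. Mean ± SD of triplicate.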
(In western blotting, separated proteins are transferred to a membrane and probed.)

The subject of data set [2] is NIH3T3. Description: Induction of autophagy in mouse NIH/3T3 cells assessed as increase in LC3-2 to LC3-1 ratio at 25 to 100 uM after 4 hrs by immunoblot analysis. The format is functional, cell-based. An outline of the steps: as §1
In data set [3] the test system is NIH3T3. Description: Cytotoxicity against mouse NIH/3T3 cells assessed as reduction in cell viability at 25 to 100 uM after 4 hrs by CCK8 assay. Type of data set: cell-based. The note with it: nih3t3, 4 h. An outline of the steps: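 NIH3T3 cells counted by trypan blue exclusion, set to 0.53 × 10^4 cells/ml, and dosed at 25, 50 or 100 μM final (DMSO 0.1%). After 4 h at 37°C under CO2, CCK-8 reagent was added and incubation continued […]. Viable cells were read as OD450 against the DMSO control, mean ± SD of triplicate.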
In general terms: Formazan colour is commonly taken as a measure of viable cells.

Data set [4] concerns NIH3T3. Kind of data set: Induction of autophagy in mouse NIH/3T3 cells assessed as upregulation of p62 expression after 4 hrs by immunoblot analysis. Type of data set: functional, cell-based. An outline of the steps:
as §1

The subject of data set [5] is NIH3T3. Kind of data set: Induction of apoptosis in mouse NIH/3T3 cells assessed as cell shrinkage at 100 uM measured after 4 hrs. The format is functional, cell-based.
Data set [6] relates to NIH3T3. Description: Induction of autophagy in mouse NIH/3T3 cells assessed as increase in LC3-2 to actin ratio after 4 hrs by immunoblot analysis. Type of data set: functional, cell-based. An outline of the steps:
as §1

Data set [7] deals with NIH3T3. Description: Induction of autophagy in mouse NIH/3T3 cells assessed as increase in LC3-2 to LC3-1 ratio after 4 hrs by immunoblot analysis. Type of data set: functional, cell-based. The procedure, abridged:
as §1

In data set [8] the test system is NIH3T3. Kind of data set: Induction of autophagy in mouse NIH/3T3 cells assessed as upregulation of p62 expression after 6 hrs by immunoblot analysis. The format is functional, cell-based.
Data set [9] deals with NIH3T3. Description: Modulation of autophagy in mouse NIH/3T3 cells assessed as effect on p62 expression at 25 to 100 uM after 4 hrs by immunoblot analysis. Type of data set: functional, cell-based. The procedure, abridged: as §1
Data set [10] relates to NIH3T3. Kind of data set: Induction of apoptosis in mouse NIH/3T3 cells assessed as cell shrinkage at 50 to 100 uM measured after 4 hrs. The format is functional, cell-based.
Data set [11] relates to NIH3T3. Description: Inhibition of autophagy in mouse NIH/3T3 cells assessed as decrease in LC3-2 to actin ratio after 4 hrs by immunoblot analysis. The format is functional, cell-based. The procedure, abridged: (§2)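 NIH3T3 mouse embryo fibroblasts seeded at 3.3 × 10^5 cells/ml, cultured 24 h at 37°C/5% CO2, medium changed, then given compound in DMSO at final 25, 50, 100 μM for 4 h at 37°C. DMSO vehicle control; 5 μM rapamycin positive control. Cells lysed in RIPA, SDS-PAGE immunoblot for LC3, SQSTM1/p62, actin; band signals quantified as relative ratios. Mean ± SD of triplicates.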

The subject of data set [12] is NIH3T3. Description: Induction of autophagy in mouse NIH/3T3 cells assessed as upregulation of p62 expression at 25 to 100 uM after 4 hrs by immunoblot analysis. The format is functional, cell-based. An outline of the steps:
as §2

Data set [13] deals with NIH3T3. Kind of data set: Inhibition of autophagy in mouse NIH/3T3 cells assessed as decrease in LC3-2 to LC3-1 ratio after 4 hrs by immunoblot analysis. Type of data set: functional, cell-based. An outline of the steps: as §2
In data set [14] the test system is NIH3T3. Kind of data set: Modulation of autophagy in mouse NIH/3T3 cells assessed as effect on LC3-2 to LC3-1 ratio at 25 to 100 uM after 4 hrs by immunoblot analysis. The format is functional, cell-based. An outline of the steps:
as §1

For data set [15], the system named is NIH3T3. Description: Modulation of autophagy in mouse NIH/3T3 cells assessed as effect on LC3-2 to actin ratio at 25 to 100 uM after 4 hrs by immunoblot analysis. The format is functional, cell-based. The procedure, abridged: as §1

As to `CCCC[C@]1(OC)NC(=O)[C@@H]2O[C@@H]21`, the result in [1] and in [2] was inactive.

On to `CCCC[C@@H](O)[C@H]1O[C@H]1C(N)=O`, for which the result in [1] and in data set [2] was inactive.

As for `CCCCCCC(=O)[C@H]1O[C@H]1C(N)=O`, the Activity entry was “Toxic” in [3], “Dose-dependent effect” in data set [4], “Dose-dependent effect” in data set [6] and “Dose-dependent effect” in data set [7]. The result in data set [5] was Active.

`CCCCC(=O)[C@H]1O[C@H]1C(=O)N(C)C`: the outcome in data set [1] and in data set [2] was inactive.

Consider `CCCC[C@@]1(O)NC(=O)[C@@H]2O[C@@H]21`, for which, in data set [3], the Activity entry is given as “Toxic”. For the same compound, the result in [8], in data set [1] and in data set [2] was Active. The outcome in data set [9] and in data set [10] was inactive.

Turning to `CCCCCCCCC(=O)[C@H]1O[C@H]1C(N)=O`, the Activity result in [3] is “Toxic”. Also, the inhibition result in [11] and in data set [13] was “Dose-dependent effect” each time. For the same compound, the outcome in data set [12] and in [10] was Active.

On to `CCCCCCCCCCC(=O)[C@H]1O[C@H]1C(N)=O`, for which the Activity result in [3] is “Toxic”. Also, the outcome in data set [14] and in [15] was inactive.

As for `C/C=C/C/C=C/CCC(=O)[C@H]1O[C@H]1C(N)=O` [CERULENIN], in [3], the Activity entry is “Toxic”. The inhibition entry in data set [11] and in [13] was “Dose-dependent effect” in each case. Moreover, the outcome in data set [12] was Active.

For `CCCCC(=O)CCC(N)=O`, the outcome in [1] and in data set [2] was inactive.

As to `CCCCC1(O)NC(=O)[C@H]2O[C@H]21` (stereo partly drawn), the outcome in data set [1] and in data set [2] was inactive.
